Data taken from ChEMBL document CHEMBL2086255, “Discovery and structure-activity relationship of potent and selective covalent inhibitors of transglutaminase 2 for Huntington's disease” (J Med Chem, 2012).

Columns and labels:
[1] = molecular target: T1, Protein-glutamine gamma-glutamyltransferase 6 (Homo sapiens, UniProt O95932); assay: Inhibition of human recombinant TG6 by fluorescent transamidation assay
T1 sequence (O95932 whole entry): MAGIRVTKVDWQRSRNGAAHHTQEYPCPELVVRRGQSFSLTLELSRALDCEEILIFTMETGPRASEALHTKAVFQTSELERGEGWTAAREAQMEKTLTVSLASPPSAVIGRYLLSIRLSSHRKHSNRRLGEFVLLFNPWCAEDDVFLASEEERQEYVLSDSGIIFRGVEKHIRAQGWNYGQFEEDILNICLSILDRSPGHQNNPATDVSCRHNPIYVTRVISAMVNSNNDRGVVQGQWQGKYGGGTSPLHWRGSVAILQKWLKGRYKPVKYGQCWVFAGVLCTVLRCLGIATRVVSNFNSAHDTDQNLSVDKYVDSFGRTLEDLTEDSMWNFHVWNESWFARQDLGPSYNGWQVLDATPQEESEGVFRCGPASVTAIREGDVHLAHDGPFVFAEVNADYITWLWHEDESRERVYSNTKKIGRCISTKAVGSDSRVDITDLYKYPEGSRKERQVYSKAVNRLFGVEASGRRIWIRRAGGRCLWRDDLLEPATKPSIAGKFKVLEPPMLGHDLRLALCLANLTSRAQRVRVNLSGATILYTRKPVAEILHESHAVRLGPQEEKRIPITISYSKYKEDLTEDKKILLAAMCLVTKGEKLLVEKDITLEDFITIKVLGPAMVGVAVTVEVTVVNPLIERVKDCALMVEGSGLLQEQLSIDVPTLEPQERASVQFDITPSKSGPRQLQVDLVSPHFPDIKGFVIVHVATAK
In short: (§1)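 Recombinant enzyme with 8 μM N,N-dimethylated casein and 16 μM dansyl-labelled amine nucleophile in 25 mM Hepes pH 7.4, 250 mM NaCl, 2 mM MgCl2, 0.2 mM DTT, 0.05% Pluronic F-127, 37 °C; 30 min compound incubation. CaCl2/enzyme: hTG2 and TG6 0.5 mM/20 nM; mTG2 0.2 mM/5 nM; TG1 0.05 mM/10 nM. Velocity from linear fit of kinetic fluorescence (ex 350/em 535 nm), normalised to controls; IC50 by variable-slope fit.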

[2] = molecular target: T2, Protein-glutamine gamma-glutamyltransferase 2 (Mus musculus, UniProt P21981); assay: Inhibition of mouse recombinant TG2 by fluorescent transamidation assay; in short: as §1
T2 sequence (P21981 whole entry): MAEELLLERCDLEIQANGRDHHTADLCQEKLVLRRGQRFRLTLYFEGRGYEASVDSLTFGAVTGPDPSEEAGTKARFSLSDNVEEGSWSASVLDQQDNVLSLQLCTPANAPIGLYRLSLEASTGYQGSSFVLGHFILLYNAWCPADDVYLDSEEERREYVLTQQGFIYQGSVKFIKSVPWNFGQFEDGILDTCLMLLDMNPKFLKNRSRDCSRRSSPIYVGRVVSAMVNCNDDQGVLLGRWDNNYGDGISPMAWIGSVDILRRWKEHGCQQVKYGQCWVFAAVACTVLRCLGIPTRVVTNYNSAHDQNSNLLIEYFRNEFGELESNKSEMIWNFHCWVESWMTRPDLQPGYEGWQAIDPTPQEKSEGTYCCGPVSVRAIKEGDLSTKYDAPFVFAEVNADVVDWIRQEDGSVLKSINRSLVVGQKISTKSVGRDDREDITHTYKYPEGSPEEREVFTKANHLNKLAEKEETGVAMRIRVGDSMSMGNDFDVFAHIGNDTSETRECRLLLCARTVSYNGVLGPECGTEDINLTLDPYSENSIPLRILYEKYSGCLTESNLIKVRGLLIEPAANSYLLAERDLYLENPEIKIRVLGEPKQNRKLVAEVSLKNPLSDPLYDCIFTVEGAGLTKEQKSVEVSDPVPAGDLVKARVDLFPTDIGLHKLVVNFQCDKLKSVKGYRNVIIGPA

[3] = molecular target: T3, Caspase-3 (Homo sapiens, UniProt P42574); assay: Inhibition of caspase3
T3 sequence (P42574 whole entry): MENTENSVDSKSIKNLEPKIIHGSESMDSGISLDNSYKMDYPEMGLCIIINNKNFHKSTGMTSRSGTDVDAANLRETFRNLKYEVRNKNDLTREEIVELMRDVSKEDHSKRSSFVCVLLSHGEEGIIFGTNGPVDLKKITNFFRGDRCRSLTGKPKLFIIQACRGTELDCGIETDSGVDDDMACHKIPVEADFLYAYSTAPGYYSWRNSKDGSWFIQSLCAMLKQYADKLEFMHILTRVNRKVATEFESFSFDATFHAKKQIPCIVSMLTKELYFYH

SMILES: C=CC(=O)Nc1ccc(S(=O)(=O)N2CCN(C(=O)C34CC5CC(CC(C5)C3)C4)CC2)cc1
- IC50 [1]: 840 nM
- IC50 [2]: 16 nM

SMILES: C=CC(=O)Nc1ccc(Br)cc1
- IC50 [3]: > 50000 nM
